Measurements taken from ChEMBL document CHEMBL3414471 (J Med Chem, 2015).
Calls of active or inactive are those of the source. The calls are words filed in the database; no cut-off is given here.

Columns and labels:
CYP2C19 = CYP2C19 (Homo sapiens, UniProt P33261); assay: Inhibition of human CYP2C19 using omeprazole as substrate at 10 uM; format: ADME; settings: probe omeprazole
[1] = biological target: T1, 5-hydroxytryptamine receptor 2B (Homo sapiens, UniProt P41595); assay: Agonist activity at human 5-HT2B receptor expressed in HEK293 cells assessed as calcium flux at 10 uM by FLIPR assay; format: functional, cell-based
T1 sequence (P41595 whole entry): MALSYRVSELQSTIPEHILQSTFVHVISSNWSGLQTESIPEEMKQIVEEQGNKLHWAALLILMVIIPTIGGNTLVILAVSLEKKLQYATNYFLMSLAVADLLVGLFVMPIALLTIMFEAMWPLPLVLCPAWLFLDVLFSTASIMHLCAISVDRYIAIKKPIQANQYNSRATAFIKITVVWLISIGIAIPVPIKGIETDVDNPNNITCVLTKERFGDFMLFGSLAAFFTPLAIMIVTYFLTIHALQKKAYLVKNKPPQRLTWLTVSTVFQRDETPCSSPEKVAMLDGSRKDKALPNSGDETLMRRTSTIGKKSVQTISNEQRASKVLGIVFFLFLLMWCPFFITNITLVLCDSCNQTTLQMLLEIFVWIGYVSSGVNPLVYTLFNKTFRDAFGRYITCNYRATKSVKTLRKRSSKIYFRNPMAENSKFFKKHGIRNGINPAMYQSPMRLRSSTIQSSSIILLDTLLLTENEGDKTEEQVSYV
Method in brief: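 Flp-In-293 cells stably expressing human 5-HT2A, 5-HT2B or 5-HT2C-INI, grown in DMEM with 10% dialyzed FBS, then plated for 24 h in 1% dialyzed FBS. Cells were loaded 1 h at 37 °C with calcium dye in Hepes-buffered HBSS, pH 7.40, containing 2.5 mM probenecid. FLIPR read 10 s baseline, then 120 s after drug addition.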

hERG (KCNH2) [2] = biological target: T2, hERG (KCNH2) (Homo sapiens, UniProt Q12809); assay: Inhibition of human ERG channel expressed in CHO cells at 10 uM by patch clamp method; format: cell-based; settings: CHO cells expressing human ERG channel
T2 sequence (Q12809 whole entry): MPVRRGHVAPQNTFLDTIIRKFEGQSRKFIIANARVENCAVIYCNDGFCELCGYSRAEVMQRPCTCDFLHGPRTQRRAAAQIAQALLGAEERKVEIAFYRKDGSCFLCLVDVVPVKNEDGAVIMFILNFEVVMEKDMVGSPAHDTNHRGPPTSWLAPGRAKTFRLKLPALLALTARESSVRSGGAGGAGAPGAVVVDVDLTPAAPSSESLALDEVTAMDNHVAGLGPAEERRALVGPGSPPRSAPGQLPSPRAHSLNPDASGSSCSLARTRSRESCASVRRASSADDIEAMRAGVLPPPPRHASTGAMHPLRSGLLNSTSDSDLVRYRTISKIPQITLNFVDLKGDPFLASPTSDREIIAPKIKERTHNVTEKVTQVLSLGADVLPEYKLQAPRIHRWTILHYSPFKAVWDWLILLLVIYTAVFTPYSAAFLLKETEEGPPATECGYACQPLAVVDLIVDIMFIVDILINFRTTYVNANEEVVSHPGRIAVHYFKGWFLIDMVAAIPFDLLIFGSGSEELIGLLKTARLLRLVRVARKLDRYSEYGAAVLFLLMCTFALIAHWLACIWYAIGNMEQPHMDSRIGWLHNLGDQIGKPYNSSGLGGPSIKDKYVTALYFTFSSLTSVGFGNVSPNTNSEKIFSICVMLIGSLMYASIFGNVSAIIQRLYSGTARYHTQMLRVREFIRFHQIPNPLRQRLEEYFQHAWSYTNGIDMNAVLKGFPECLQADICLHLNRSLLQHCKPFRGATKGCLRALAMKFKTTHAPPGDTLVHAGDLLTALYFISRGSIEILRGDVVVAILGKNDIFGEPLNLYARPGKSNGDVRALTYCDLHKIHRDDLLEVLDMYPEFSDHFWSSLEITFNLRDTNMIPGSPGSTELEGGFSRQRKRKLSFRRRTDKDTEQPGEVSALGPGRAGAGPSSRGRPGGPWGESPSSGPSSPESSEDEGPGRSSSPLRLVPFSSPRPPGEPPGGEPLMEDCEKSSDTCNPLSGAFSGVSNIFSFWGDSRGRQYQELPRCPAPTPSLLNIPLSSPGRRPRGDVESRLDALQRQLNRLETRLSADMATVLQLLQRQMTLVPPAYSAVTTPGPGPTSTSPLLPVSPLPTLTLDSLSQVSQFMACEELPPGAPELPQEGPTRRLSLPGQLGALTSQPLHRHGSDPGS
Method in brief: (§1)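 hERG current recorded in CHO cells by automated patch clamp; percent inhibition at 0.37, 1.1, 3.3, 10 and 30 µM.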

[3] = biological target: T3, 5-hydroxytryptamine receptor 2A (Homo sapiens, UniProt P28223); assay: Agonist activity at human 5-HT2A receptor expressed in HEK293 cells assessed as calcium flux by FLIPR assay relative to 5-HT; format: functional, cell-based
T3 sequence (P28223 whole entry): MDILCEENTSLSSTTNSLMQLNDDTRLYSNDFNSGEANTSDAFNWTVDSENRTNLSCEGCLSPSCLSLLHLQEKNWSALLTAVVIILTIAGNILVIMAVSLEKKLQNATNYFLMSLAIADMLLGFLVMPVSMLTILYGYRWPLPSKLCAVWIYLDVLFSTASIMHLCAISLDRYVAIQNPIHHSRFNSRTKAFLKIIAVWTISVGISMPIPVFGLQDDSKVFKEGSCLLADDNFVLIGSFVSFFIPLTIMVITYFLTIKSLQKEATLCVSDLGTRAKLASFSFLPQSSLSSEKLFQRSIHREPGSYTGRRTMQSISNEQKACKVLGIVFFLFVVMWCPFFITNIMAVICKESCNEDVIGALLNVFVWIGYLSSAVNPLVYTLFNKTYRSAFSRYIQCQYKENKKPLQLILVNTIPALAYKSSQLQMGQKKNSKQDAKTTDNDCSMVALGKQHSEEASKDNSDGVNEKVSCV
Method in brief: (§2)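 Flp-In-293 cells stably expressing human 5-HT2A, 5-HT2B or 5-HT2C-INI; grown 24–48 h in DMEM/10% dialyzed FBS, plated on poly-L-Lys at 12000 cells/well in 1% dialyzed FBS for 24 h. Loaded 1 h at 37 °C with calcium dye in HBSS, 20 mM Hepes pH 7.40, 2.5 mM probenecid.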

hERG (KCNH2) [4] = biological target: T2, hERG (KCNH2); assay: (§3) Inhibition of human ERG channel expressed in CHO cells at […] by patch clamp method; format: cell-based; settings: CHO cells expressing human ERG channel
CYP3A4 = CYP3A4 (Homo sapiens, UniProt P08684); assay: Inhibition of human CYP3A4 using midazolam as substrate at 10 uM; format: ADME; settings: probe midazolam
CYP3A4, sequence (P08684 whole entry): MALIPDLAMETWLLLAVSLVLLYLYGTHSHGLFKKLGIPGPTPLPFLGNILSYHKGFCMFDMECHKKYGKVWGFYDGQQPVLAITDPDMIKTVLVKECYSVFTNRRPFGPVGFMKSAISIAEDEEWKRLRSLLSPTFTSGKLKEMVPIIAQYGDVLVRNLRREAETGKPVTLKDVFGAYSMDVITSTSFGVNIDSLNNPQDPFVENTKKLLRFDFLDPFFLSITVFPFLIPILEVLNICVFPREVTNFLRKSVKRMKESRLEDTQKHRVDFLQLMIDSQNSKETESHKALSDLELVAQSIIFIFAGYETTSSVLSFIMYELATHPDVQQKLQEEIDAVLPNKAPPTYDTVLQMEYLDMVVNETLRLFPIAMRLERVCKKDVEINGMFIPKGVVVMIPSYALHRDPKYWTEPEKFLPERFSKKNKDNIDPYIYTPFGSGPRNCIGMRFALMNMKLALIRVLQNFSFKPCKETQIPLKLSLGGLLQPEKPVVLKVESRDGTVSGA
Method in brief: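 Human liver microsomes with test compound at 10 µM; percent inhibition determined using bupropion (2B6), dextromethorphan (2D6) or midazolam (3A/3A4) as probe substrates.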

[5] = biological target: T4, 5-hydroxytryptamine receptor 2C (Homo sapiens) (UniProt P28335); assay: Agonist activity at human 5-HT2C receptor expressed in HEK293 cells assessed as calcium flux by FLIPR assay relative to 5-HT; format: functional, cell-based; method in brief: as §2
T4 sequence (whole entry): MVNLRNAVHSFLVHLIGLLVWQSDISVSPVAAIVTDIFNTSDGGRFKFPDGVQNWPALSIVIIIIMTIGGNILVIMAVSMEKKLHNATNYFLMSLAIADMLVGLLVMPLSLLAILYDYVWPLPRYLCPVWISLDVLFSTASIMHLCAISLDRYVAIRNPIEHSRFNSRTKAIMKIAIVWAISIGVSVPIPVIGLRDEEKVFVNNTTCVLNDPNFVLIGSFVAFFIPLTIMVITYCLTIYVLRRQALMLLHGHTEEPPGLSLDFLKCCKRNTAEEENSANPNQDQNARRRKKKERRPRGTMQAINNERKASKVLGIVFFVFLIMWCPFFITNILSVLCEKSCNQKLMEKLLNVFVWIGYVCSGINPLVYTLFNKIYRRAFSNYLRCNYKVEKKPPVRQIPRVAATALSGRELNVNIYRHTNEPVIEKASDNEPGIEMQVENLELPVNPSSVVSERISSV

[6] = biological target: Voltage-gated inwardly rectifying potassium channel KCNH2 (Homo sapiens, UniProt Q12809); assay: Inhibition of human ERG channel expressed in CHO cells by patch clamp method; format: cell-based; settings: human, cho
Voltage-gated inwardly rectifying potassium channel KCNH2, sequence (Q12809 whole entry): as the sequence (Q12809 whole entry) above

Mus musculus = assay: Antipsychotic activity in C57BL/6J mouse assessed as reduction of amphetamine-induced locomotor activity at 10 to 20 mg/kg, ip administered 15 mins prior to amphetamine challenge measured for 105 mins by open field test relative to vehicle-treated control; format: functional, organism-based
hERG (KCNH2) [7] = biological target: T2, hERG (KCNH2); assay: as §3; format: cell-based; settings: CHO cells expressing human ERG channel; remark: listed apart in the source
[8] = biological target: T5, 5-hydroxytryptamine receptor 2C (Homo sapiens, UniProt P28335); assay: Agonist activity at human 5-HT2C receptor expressed in HEK293 cells assessed as calcium flux by FLIPR assay; format: functional, cell-based
T5 sequence (P28335 whole entry): T4 sequence (whole entry)

hERG (KCNH2) [9] = biological target: T2, hERG (KCNH2); assay: Inhibition of human ERG channel expressed in CHO cells at 3.3 uM by patch clamp method; format: cell-based; settings: CHO cells expressing human ERG channel; method in brief: as §1
hERG (KCNH2) [10] = biological target: T2, hERG (KCNH2); assay: Inhibition of human ERG channel expressed in CHO cells at 30 uM by patch clamp method; format: cell-based; settings: CHO cells expressing human ERG channel; method in brief: as §1
[11] = biological target: T3, 5-hydroxytryptamine receptor 2A; assay: Agonist activity at human 5-HT2A receptor expressed in HEK293 cells assessed as calcium flux by FLIPR assay; format: functional, cell-based
[12] = biological target: Alpha-2A adrenergic receptor (Homo sapiens, UniProt P08913); assay: Binding affinity to adrenergic alpha-2A receptor (unknown origin)
CYP2D6 = CYP2D6 (Homo sapiens, UniProt P10635); assay: Inhibition of human CYP2D6 using dextromethorphan as substrate at 10 uM; format: ADME; settings: probe dextromethorphan
CYP2B6 = biological target: T6, CYP2B6 (Homo sapiens, UniProt P20813); assay: Inhibition of human CYP2B6 using bupropion as substrate at 10 uM; format: ADME; settings: probe bupropion
T6 sequence (P20813 whole entry): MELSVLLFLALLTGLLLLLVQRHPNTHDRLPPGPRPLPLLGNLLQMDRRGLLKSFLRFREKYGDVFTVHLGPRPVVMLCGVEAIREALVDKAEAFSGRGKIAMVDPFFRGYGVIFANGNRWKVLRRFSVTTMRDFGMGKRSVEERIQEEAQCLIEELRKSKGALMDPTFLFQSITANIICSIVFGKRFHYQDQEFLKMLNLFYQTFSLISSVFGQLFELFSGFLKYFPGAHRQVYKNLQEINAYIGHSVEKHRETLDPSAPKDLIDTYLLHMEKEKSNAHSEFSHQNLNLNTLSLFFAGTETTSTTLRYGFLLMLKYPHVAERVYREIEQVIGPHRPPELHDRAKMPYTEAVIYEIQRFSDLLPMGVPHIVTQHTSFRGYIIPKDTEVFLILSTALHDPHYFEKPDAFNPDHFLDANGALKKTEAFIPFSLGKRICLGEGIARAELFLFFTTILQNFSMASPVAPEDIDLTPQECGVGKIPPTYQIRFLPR

Homo sapiens [13] = species: Homo sapiens; assay: Selectivity ratio of EC50 for human 5-HT2A receptor to EC50 for human 5HT2C receptor
CYP2C9 = CYP2C9 (Homo sapiens, UniProt P11712); assay: Inhibition of human CYP2C9 using diclofenac as substrate at 10 uM; format: ADME; settings: probe diclofenac
CYP2C9, sequence (P11712 whole entry): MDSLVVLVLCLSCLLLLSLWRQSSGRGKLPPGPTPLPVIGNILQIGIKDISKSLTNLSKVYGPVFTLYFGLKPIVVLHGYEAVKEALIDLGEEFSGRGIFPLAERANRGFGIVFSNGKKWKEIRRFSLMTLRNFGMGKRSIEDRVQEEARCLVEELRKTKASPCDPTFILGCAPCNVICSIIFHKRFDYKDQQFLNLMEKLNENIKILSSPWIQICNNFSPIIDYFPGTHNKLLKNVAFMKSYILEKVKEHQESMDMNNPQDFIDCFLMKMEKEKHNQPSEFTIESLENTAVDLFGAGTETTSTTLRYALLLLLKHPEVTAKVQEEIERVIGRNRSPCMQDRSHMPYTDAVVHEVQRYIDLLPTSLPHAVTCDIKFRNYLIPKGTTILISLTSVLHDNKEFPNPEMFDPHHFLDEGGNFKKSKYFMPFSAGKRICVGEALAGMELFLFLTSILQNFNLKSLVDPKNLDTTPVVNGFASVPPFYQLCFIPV

[14] = biological target: T5, 5-hydroxytryptamine receptor 2C; assay: (§4) Agonist activity at 5HT2C receptor (unknown origin) relative to control
[15] = biological target: T4, 5-hydroxytryptamine receptor 2C (Homo sapiens); assay: as §4
[16] = biological target: T1, 5-hydroxytryptamine receptor 2B; assay: Agonist activity at 5HT2B receptor (unknown origin) relative to control; method in brief: as §2
Homo sapiens [17] = species: Homo sapiens; assay: Selectivity ratio of EC50 for 5HT2B receptor (unknown origin) to EC50 for 5HT2C receptor (unknown origin)

CYP2C19, sequence (P33261 whole entry): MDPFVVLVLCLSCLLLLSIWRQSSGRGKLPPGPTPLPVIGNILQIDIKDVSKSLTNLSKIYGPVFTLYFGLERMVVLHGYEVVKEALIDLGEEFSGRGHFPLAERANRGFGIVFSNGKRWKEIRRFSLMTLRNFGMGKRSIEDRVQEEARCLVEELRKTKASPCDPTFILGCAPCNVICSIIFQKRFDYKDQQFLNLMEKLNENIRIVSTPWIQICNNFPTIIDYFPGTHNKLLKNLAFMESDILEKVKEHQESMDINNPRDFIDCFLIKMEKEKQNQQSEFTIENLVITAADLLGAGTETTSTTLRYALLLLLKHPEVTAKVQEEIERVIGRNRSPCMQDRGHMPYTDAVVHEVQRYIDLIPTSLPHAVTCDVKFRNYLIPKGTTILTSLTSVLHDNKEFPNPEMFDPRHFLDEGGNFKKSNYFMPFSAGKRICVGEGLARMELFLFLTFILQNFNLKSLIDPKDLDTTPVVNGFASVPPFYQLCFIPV

In the case of `Cl.NC[C@H]1C[C@@H]1c1cc(F)ccc1OCCF`, the inhibition at 10 µM (CYP2C19) is reported as 26%, the Activity [1] is reported as “inactive” and the inhibition at 10 µM (hERG (KCNH2) [2]) is reported as 25%. For the same molecule, the Emax [3] was 76%, the inhibition at […] (hERG (KCNH2) [4]) was 6% and the inhibition at 10 µM (CYP3A4) was 10%. For the same molecule, the Emax [5] was 89%, the “inhibition (INH)” value [6] was “Dose-dependent effect” and the Activity (Mus musculus) was “Active”. It also gave an inhibition at […] (hERG (KCNH2) [7]) of 11%, an EC50 [8] of 3.4 nM and an inhibition at 3.3 µM (hERG (KCNH2) [9]) of 15%. For the same molecule, the inhibition at 30 µM (hERG (KCNH2) [10]) was 35%, the EC50 [11] was 359 nM and the Ki [12] was < 1000 nM. The inhibition at 10 µM (CYP2D6) was 24%, the inhibition at 10 µM (CYP2B6) was 6% and the Ratio EC50 (Homo sapiens [13]) was > 100. It also gave an inhibition at 10 µM (CYP2C9) of 16%.

`Clc1cccc(COc2cncc(N3CCNCC3)n2)c1` gave an EC50 [14] of 0.11 nM, an Emax [15] of 93% and an EC50 [16] of 65.3 nM. It also gave an Emax [16] of 57% and a Ratio EC50 (Homo sapiens [17]) of 600.
